The text below walks through data of ChEMBL document CHEMBL1126793, “Effect of trifluoromethyl and other substituents on activity of xanthines at adenosine receptors” (J Med Chem, 1993).

For one experiment, the target named is Adenosine receptor A2a (Rattus norvegicus, UniProt P30543). The experiment can be described thus: Binding affinity for adenosine A2A receptor from rat brain membranes using [3H]CGS-21680.
In another experiment the target is T1, Adenosine receptor A1 (Rattus norvegicus, UniProt P25099).
T1 sequence (P25099 whole entry): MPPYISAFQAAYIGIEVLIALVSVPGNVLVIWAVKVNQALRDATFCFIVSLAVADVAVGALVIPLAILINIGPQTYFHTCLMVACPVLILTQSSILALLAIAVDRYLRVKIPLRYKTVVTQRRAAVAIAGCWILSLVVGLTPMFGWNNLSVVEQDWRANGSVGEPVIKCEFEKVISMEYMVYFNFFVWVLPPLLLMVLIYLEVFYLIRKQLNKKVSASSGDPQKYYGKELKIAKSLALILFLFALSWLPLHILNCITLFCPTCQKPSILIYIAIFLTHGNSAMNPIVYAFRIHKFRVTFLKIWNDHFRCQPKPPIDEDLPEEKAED
The experiment can be described thus: Binding affinity for adenosine A1 receptor from rat brain membranes using [3H]PIA as radioligand.

Experiment [1] deals with T2, Adenosine receptor A1 (Rattus norvegicus) (UniProt P25099).
T2 sequence (whole entry): T1 sequence (P25099 whole entry)
The experiment in a line: Inhibition of [3H]PIA binding to Adenosine A1 receptor in rat brain membranes at 100 uM. The following applies: 250 uM, in the assay text read “250 uM” for “100 uM”. The class given is cell membranes. A digest of the protocol:
(§1)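 Rat brain membranes labelled with 1 nM [3H]-N6-[(R)-phenylisopropyl]adenosine for A1 sites. Nonspecific binding was defined with 10 μM 2-chloroadenosine. The value is percent inhibition of specific binding at the highest concentration tested, which was sometimes limited by solubility.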

The target of experiment [2] is Adenosine receptor A2a (Rattus norvegicus) (UniProt P30543). The experiment in a line: Inhibition of [3H]-CGS- 21680 binding to Adenosine A2A receptor in rat brain membranes at 100 uM. Type of experiment: cell membranes. A digest of the protocol:
(§2)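 Rat striatal membranes incubated with 4 nM [3H]CGS 21680 as the A2a radioligand. Nonspecific binding was defined with 20 μM 2-chloroadenosine. The value is percent inhibition of specific binding at the highest concentration tested, which was sometimes limited by solubility.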

The target in experiment [3] is T2, Adenosine receptor A1 (Rattus norvegicus). The experiment in a line: Inhibition of [3H]PIA binding to A1 adenosine receptor in rat brain membranes at 250 uM. Type of experiment: cell membranes. A digest of the protocol: as §1
Experiment [4] deals with Adenosine receptor A2a (Rattus norvegicus) (UniProt P30543). The experiment can be described thus: Inhibition of [3H]-CGS- 21680 binding to Adenosine A2A receptor in rat brain membranes at 250 uM. The class given is cell membranes. The method, boiled down: as §2
The target is the same in experiment [5]. The experiment in a line: Inhibition of [3H]-CGS- 21680 binding to Adenosine A2A receptor in rat brain membranes at 20 uM. The class given is cell membranes. A digest of the protocol: as §2
Experiment [6] has the same target. The experiment in a line: Inhibition of [3H]-CGS- 21680 binding to Adenosine A2A receptor in rat brain membranes at […]. The class given is cell membranes. A digest of the protocol:
as §2

Sequence of Adenosine receptor A2a (Rattus norvegicus) (P30543 whole entry): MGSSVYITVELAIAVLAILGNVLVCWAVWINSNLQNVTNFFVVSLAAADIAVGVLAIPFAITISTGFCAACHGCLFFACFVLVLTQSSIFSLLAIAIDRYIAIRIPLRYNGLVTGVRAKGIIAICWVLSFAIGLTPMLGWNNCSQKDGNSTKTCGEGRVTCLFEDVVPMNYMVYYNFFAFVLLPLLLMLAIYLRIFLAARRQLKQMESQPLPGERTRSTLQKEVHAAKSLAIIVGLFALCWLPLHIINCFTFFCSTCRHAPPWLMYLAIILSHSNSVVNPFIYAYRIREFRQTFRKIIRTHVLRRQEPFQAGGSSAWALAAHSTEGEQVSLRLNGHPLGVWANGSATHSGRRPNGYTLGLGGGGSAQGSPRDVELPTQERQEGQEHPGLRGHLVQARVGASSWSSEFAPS
Sequence of Adenosine receptor A2a (P30543 whole entry): as above

Take `C=CCn1c(=O)c2c(nc(-c3ccccc3)n2CC=C)n(C)c1=O`: the Ki at Adenosine receptor A2a was found to be 7.7 µM; on Adenosine receptor A1 it was 0.66 µM.
With `Cn1c(=O)c2[nH]c(-c3ccccc3)nc2n(C)c1=O` [8-PHENYL THEOPHYLLINE], the affinity on Adenosine receptor A2a, expressed as Ki, was 0.97 µM. This lies in the sub-micromolar range.
As to `Cn1c(=O)c2[nH]c(Cl)nc2n(C)c1=O`, the values for the inhibition in experiment [1] and in experiment [2] were 39% and 34%, respectively.
At Adenosine receptor A2a, `CCCn1c(=O)c2[nH]c(-c3ccc(S(=O)(=O)O)cc3)nc2n(CCC)c1=O` showed a Ki of 0.79 µM.
The same measure, in the same setting: the figure for `CCCn1c(=O)c2[nH]c(-c3ccccc3)nc2n(CCC)c1=O` is 0.14 µM.
With `Cn1c(=O)c2nc(C(F)(F)F)[nH]c2n(C)c1=O`, the inhibition in experiment [3] and in experiment [4] was 0% each time.
As to `Cn1c(=O)c2c(nc(C(F)(F)F)n2C)n(C)c1=O`, the Ki on Adenosine receptor A2a was 29 µM. In experiment [1], the inhibition was determined as 8%.
Take `Cn1c(=O)c2c(nc(Br)n2C)n(C)c1=O`: the Ki on Adenosine receptor A2a is 12 µM; on Adenosine receptor A1 it was 49 µM.
`Cc1nc2c(=O)n(C)c(=O)n(C)c2[nH]1` gave a Ki at Adenosine receptor A1 of 8.8 µM. The molecule also displayed an inhibition in experiment [4] of 34%.
As to `Cn1c(=O)c2[nH]c(-c3ccc(C(F)(F)F)cc3)nc2n(C)c1=O`, the Ki at Adenosine receptor A2a came out at 0.21 µM; at Adenosine receptor A1, 0.15 µM.
On to `Cn1c(-c2ccc(S(=O)(=O)O)cc2)nc2c1c(=O)[nH]c(=O)n2C`, for which the results for the inhibition in experiment [1] and in experiment [4] were 1.8% and 0%, respectively.
As for `Cc1nc2c(c(=O)n(C)c(=O)n2C)n1C`, the Ki at Adenosine receptor A2a stood at 7.6 µM; on Adenosine receptor A1, 4.9 µM.
`CCCn1c(=O)c2nc[nH]c2n(CCC)c1=O` returned a Ki at Adenosine receptor A2a of 2.6 µM.
`C=CCn1c(=O)c2c(nc(-c3ccc(S(=O)(=O)O)cc3)n2C)n(C)c1=O` registered a Ki at Adenosine receptor A2a of 27 µM. Besides, the inhibition in experiment [1] came to 35%.
With `CCCn1c(=O)c2nc(-c3ccc(C(F)(F)F)cc3)[nH]c2n(CCC)c1=O`, the figures for the Ki at Adenosine receptor A2a and at Adenosine receptor A1 were 0.042 µM and 0.0075 µM, respectively.
For `C=CCn1c(-c2ccc(C(F)(F)F)cc2)nc2c1c(=O)n(CCC)c(=O)n2CCC`, in that order: 4.2 µM and 2.9 µM.
The matching figures for `C=CCn1c(=O)c2c(nc(-c3ccc(C(F)(F)F)cc3)n2C)n(C)c1=O`: 11 µM and 5.7 µM.
Regarding `Cn1c(=O)c2c(nc(C3CCC3)n2C)n(C)c1=O`, the Ki was determined as 19 µM on Adenosine receptor A2a and 30 µM on Adenosine receptor A1.
The matching figures for `CCC/C=C/c1nc2c(=O)n(C)c(=O)n(C)c2[nH]1`: 0.44 µM and 0.38 µM.
In the case of `CC(C)Cn1c(=O)n(C)c(=O)c2[nH]cnc21` [ISOBUTYLMETHYLXANTHINE], the Ki at Adenosine receptor A2a was 5.8 µM.
The same measure, in the same setting: as for `Cn1c(=O)c2c(nc(-c3ccccc3)n2C)n(C)c1=O`, the figure is 16 µM.
In experiment [2], `CC(C)Cn1c(=O)n(C)c(=O)c2[nH]c(Br)nc21` had an inhibition of 10%. Also, the affinity on Adenosine receptor A1 corresponds to a Ki of 65 µM.
Consider `CCCn1c(=O)c2nc(C)[nH]c2n(CCC)c1=O`, for which the values for the Ki at Adenosine receptor A2a and at Adenosine receptor A1 were 2.8 µM and 0.6 µM, respectively.
Consider `CCCn1c(=O)c2nc(-c3ccc(S(N)(=O)=O)cc3)[nH]c2n(CCC)c1=O`, for which, on Adenosine receptor A2a, the Ki amounted to 0.075 µM.
Molecule `Cn1c(=O)c2[nH]c(-c3ccc(S(=O)(=O)O)cc3)nc2n(C)c1=O` showed a Ki at Adenosine receptor A2a of 5.8 µM. This Ki is about 77-fold higher than that of the molecule before.
Molecule `Cn1c(=O)c2[nH]c(Br)nc2n(C)c1=O` [PAMABROM] registered an inhibition in experiment [2] of 36%. Affinity on Adenosine receptor A1 was put at a Ki of 10.2 µM.
`C=CCn1c(=O)c2c(nc(-c3ccccc3)n2C)n(C)c1=O`: the results for the Ki at Adenosine receptor A2a and at Adenosine receptor A1 were 12 µM and 9 µM, respectively.
The molecule `Cn1c(=O)c2c(nc(-c3ccc(S(=O)(=O)O)cc3)n2C)n(C)c1=O` returned a Ki at Adenosine receptor A2a of 20 µM. The inhibition in experiment [1] was found to be 3.3%.
In turn, `Cn1c(-c2ccccc2)nc2c1c(=O)[nH]c(=O)n2C` registered a Ki at Adenosine receptor A2a of 12 µM.
Take `Cn1c(-c2ccc(S(N)(=O)=O)cc2)nc2c1c(=O)[nH]c(=O)n2C`: the inhibition in experiment [1] was determined as 33%; in experiment [4], 42%.
On Adenosine receptor A2a, `Cn1c(=O)c2c(nc(/C=C/C(=O)O)n2C)n(C)c1=O` had a Ki of 42 µM. The inhibition in experiment [1] stood at 3%.
Take `Cn1c(=O)c2c(nc(-c3ccc(C(F)(F)F)cc3)n2C)n(C)c1=O`: the Ki on Adenosine receptor A2a came out at 16 µM; on Adenosine receptor A1, 17 µM.
For `Cn1c(=O)c2nc(C3CCC3)[nH]c2n(C)c1=O`, in that order: 2.8 µM and 0.19 µM.
On to `CCCn1c(=O)c2nc(C(F)(F)F)[nH]c2n(CCC)c1=O`, for which the results for the inhibition in experiment [1] and in experiment [5] were 4.5% and 4.3%, respectively.
On Adenosine receptor A1, `CCC/C=C/c1nc2c(c(=O)n(C)c(=O)n2C)n1C` yielded a Ki of 9.1 µM.
In turn, `Cn1c(-c2ccc(C(F)(F)F)cc2)nc2c1c(=O)[nH]c(=O)n2C` registered a Ki on Adenosine receptor A1 of 3.7 µM. Also, the inhibition in experiment [6] stood at 10%.
As for `Cn1c(=O)c2c(nc(/C=C/C(=O)OC(C)(C)C)n2C)n(C)c1=O`, the Ki at Adenosine receptor A2a was found to be 0.61 µM; at Adenosine receptor A1, 12 µM.

One may read the Ki as a measure of affinity in units of concentration, obtained from inhibition or displacement. For orientation: inhibition means the percentage by which the read-out fell short of the control. A high value points to strong suppression.
